In ChEMBL document CHEMBL1145451, “Discovery of isonicotinamide derived beta-secretase inhibitors: in vivo reduction of beta-amyloid” (J Med Chem, 2007):

What was measured:
Brain [1] = assay: Drug level in APP-YAC mouse brain at 25 mg/kg, iv; assay type: ADME, organism-based; parameters: dose 25 mg/kg, route intravenous; settings: in vivo, read-out: Drug uptake
In short: (§1)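 Dose response: APP-YAC transgenic mice given i.v. bolus doses of 6.25, 12.5, 25 or 50 mg/kg; brain drug concentration determined 3.0 h post-dose.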

Rattus norvegicus = assay: Plasma clearance in rat at 2 mg/kg, iv; assay type: ADME, organism-based; parameters: dose 2 mg/kg, route intravenous; settings: in vivo
[2] = Ratio of drug level in APP-YAC mouse brain to IC50 for BACE1 in HEK293T cells; assay type: ADME, cell-based; settings: hek-293t
[3] = Drug level in APP-YAC mouse brain at 50 mg/kg, iv after 4.5 hrs; assay type: ADME, organism-based; parameters: dose 50 mg/kg, route intravenous; settings: read-out: Drug uptake
In short: (§2)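 Time course: transgenic mice expressing human WT APP from a yeast artificial chromosome given a 50 mg/kg i.v. bolus; brain drug concentration measured at 0.5, 1.5, 3 and 4.5 h post-dose.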

[4] = Volume of distribution in rat at 2 mg/kg, iv; assay type: ADME, organism-based; parameters: dose 2 mg/kg, route intravenous; settings: in vivo, read-out: Vdss
Beta-secretase 1 [5] = target: T1, Beta-secretase 1 (Homo sapiens, UniProt P56817); assay: Inhibition of BACE1 by ECL assay
Mus musculus = assay: Reduction of beta amyloid protein 40 level in transgenic APP-YAC mouse at 50 mg/kg, iv after 3 hrs relative to control; assay type: functional; parameters: scale not given: the % may be the effect or the level left
In short: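 APP-YAC mice (human WT APP on a yeast artificial chromosome) given i.v. bolus; brain Aβ40 measured at 0.5–4.5 h (time course, 50 mg/kg) and at 3.0 h across 6.25–50 mg/kg; reduction relative to vehicle-treated animals, Tukey-Kramer HSD statistics; γ-secretase inhibitor as positive control.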

[6] = Drug level in APP-YAC mouse brain at 50 mg/kg, iv after 0.5 hrs; assay type: ADME, organism-based; parameters: dose 50 mg/kg, route intravenous; settings: read-out: Drug uptake; in short: as §2
[7] = Half life in rat at 2 mg/kg, iv; settings: in vivo
Beta-secretase 1 [8] = target: T1, Beta-secretase 1; assay: Inhibition of BACE1 assessed as effect on soluble APPbeta N-terminal fragment secretion in HEK293T cells; assay type: cell-based, HEK-293T
LLC-PK1 = assay: Ratio of permeability from basolateral to apical over apical to basolateral side in LLC-PK1 cells transfected with MDR1 by PGP assay; assay type: ADME, cell-based; settings: human
[9] = Cmax in rat at 10 mg/kg, po; assay type: ADME, organism-based; parameters: dose 10 mg/kg, route oral; settings: in vivo
[10] = Oral bioavailability in rat; assay type: ADME, organism-based; settings: in vivo
Brain [11] = assay: Drug level in APP-YAC mouse brain at 50 mg/kg, iv; assay type: ADME, organism-based; parameters: dose 50 mg/kg, route intravenous; settings: in vivo, read-out: Drug uptake; in short: as §1
[12] = Drug level in APP-YAC mouse brain at 20 mg/kg, iv after 30 mins; assay type: ADME, organism-based; parameters: dose 20 mg/kg, route intravenous; settings: read-out: Drug uptake
In short: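 Brain penetration: brain concentration in mice measured 30 min after a 20 mg/kg i.v. dose, n of 3, reported in nM.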

T1 sequence (P56817 whole entry): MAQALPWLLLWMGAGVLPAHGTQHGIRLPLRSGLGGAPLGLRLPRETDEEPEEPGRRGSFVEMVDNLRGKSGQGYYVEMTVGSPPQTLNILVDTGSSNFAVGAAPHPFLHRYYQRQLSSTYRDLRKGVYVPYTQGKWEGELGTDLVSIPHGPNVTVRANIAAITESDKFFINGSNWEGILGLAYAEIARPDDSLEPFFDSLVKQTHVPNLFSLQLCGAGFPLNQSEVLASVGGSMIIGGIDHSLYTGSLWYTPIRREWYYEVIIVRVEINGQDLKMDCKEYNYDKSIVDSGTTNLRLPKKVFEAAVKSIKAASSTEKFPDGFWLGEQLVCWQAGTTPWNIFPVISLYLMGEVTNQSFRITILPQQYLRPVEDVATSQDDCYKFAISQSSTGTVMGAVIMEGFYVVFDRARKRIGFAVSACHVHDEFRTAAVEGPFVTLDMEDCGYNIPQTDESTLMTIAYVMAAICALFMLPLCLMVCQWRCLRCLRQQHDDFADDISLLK

`CC(C)S(=O)(=O)N(C)c1cc(C(=O)N[C@@H](Cc2ccccc2)[C@@H](N)CF)cc(NC[C@H]2C[C@@H]2C)n1` showed a concentration (Brain [1]) of 700 nM, a clearance (Rattus norvegicus) of 45.8 mL/min/kg and a Ratio [2] of 11.4. It also gave a concentration at 4.5 h [3] of 700 nM, a Vd [4] of 3.9 L/kg and an IC50 (Beta-secretase 1 [5]) of 2 nM. The Activity (Mus musculus) was 34%, the concentration at 0.5 h [6] was 5800 nM and the half-life [7] was 1.6 h. For the same molecule, the IC50 (Beta-secretase 1 [8]) was 49 nM, the Ratio (LLC-PK1) was greater than 50 and the Cmax [9] was 300 nM. The bioavailability [10] was 13% and the concentration (Brain [11]) was 1900 nM.

In the case of `CN(c1cc(C(=O)N[C@H](CO)Cc2cc(F)cc(F)c2)cc(NCC2CC2)n1)S(C)(=O)=O`, the IC50 (Beta-secretase 1 [5]) is reported as 1100 nM.

`CC(C)S(=O)(=O)N(C)c1cc(C(=O)N[C@@H](Cc2ccccc2)[C@@H](N)CF)cc(N(C)C[C@H]2C[C@@H]2C)n1` gave a clearance (Rattus norvegicus) of 59.1 mL/min/kg, a Ratio [2] of 3.4 and a Vd [4] of 4.2 L/kg. The IC50 (Beta-secretase 1 [5]) was 18 nM, the IC50 (Beta-secretase 1 [8]) was 910 nM and the Ratio (LLC-PK1) was 4.8. It also gave a Cmax [9] of 200 nM and a bioavailability [10] of 8%.

`CCCN(CC1CC1)c1cc(C(=O)N[C@H](CO)Cc2ccccc2)cc(N(C)S(=O)(=O)C(C)C)n1` showed a Ratio [2] of less than 0.07, a concentration at 0.5 h [12] of 1400 nM and an IC50 (Beta-secretase 1 [5]) of 350 nM. It also gave an IC50 (Beta-secretase 1 [8]) greater than 20000 nM and a Ratio (LLC-PK1) of 3.6.

Molecule `CC(C)S(=O)(=O)N(C)c1cc(C(=O)N[C@H](CO)Cc2cc(F)cc(F)c2)cc(NC[C@H]2C[C@@H]2C)n1` has an IC50 (Beta-secretase 1 [5]) of 14 nM and an IC50 (Beta-secretase 1 [8]) greater than 20000 nM.

Work on `CC1CC1CN(C)c1cc(C(=O)N[C@@H](Cc2cc(F)cc(F)c2)[C@@H](N)CF)cc(N(C)S(=O)(=O)C(C)C)n1` (mixture of isomers) yielded a concentration at 0.5 h [12] of 3080 nM.

`CC1CC1CNc1cc(C(=O)N[C@@H](Cc2ccccc2)[C@@H](N)CF)cc(N(C)S(=O)(=O)C(C)C)n1` (mixture of isomers) showed a concentration at 0.5 h [12] of 560 nM.
